Measured values pooled from the literature.
Compare with care: the assays were run in different laboratories.
Cell line: HepG2
Read-out: cell growth or viability

COc1ccc(-c2nc3ccccc3n2Cc2ccccc2)cc1OC  IC50 (MTT): 19.9 µM
CC(=O)Nc1cccc(-n2c(=O)n(C3CC3)c(=O)c3c(Nc4ccc(I)cc4F)n(C)c(=O)c(C)c32)c1  viability (resazurin; 6.25 nM; 72 h): 68%
CCOC(=O)c1ccc(-n2c(N)c(C#N)c(CC#N)c(C#N)c2=O)cc1  viability (MTT; 6.25 µM; 24 h): 71.8%
Cc1ccc2nc(-c3ccc(Cl)cc3)[nH]c2c1  IC50 (MTT; 48 h): 28.9 µM
CCOC(=O)c1ccc(-n2c(C)cc(C)c(C#N)c2=O)cc1  viability (MTT; 6.25 µM; 24 h): 90.3%
COc1ccc(NCC(=O)Nc2c(C#N)sc(Nc3ccccc3)c2C(=O)Nc2ccc(OC)cc2)cc1  viability (SRB; 1 nM; 48 h): 97.2%
Cc1ccc2nc(-c3ccc(F)cc3)[nH]c2c1  IC50 (MTT; 48 h): 80.4 µM
COc1ccc(NC(=O)c2c(Nc3ccccc3)sc(C(=O)NN=Cc3ccc(OC)c(O)c3)c2NC(C)=O)cc1  viability (SRB; 1 nM; 48 h): 100%
Cc1ccc2nc(-c3ccco3)[nH]c2c1  IC50 (MTT; 48 h): > 100 µM
COc1ccc(NC(=O)c2c(Nc3ccccc3)sc(C#N)c2NC(=O)CNc2ccc(Br)cc2)cc1  viability (SRB; 100 µM; 48 h): 39.7%
CCOC(=O)c1ccc(-n2c(-c3ccc(C)cc3)cc(-c3ccc(O)cc3)c(C#N)c2=O)cc1  viability (MTT; 12.5 µM; 24 h): 50.4%
COc1ccc(NC(=O)c2c(Nc3ccccc3)sc(C(=O)NN=Cc3ccccc3)c2NC(C)=O)cc1  viability (SRB; 1 nM; 48 h): 99.3%
Clc1ccccc1-c1nc2ccccc2[nH]1  IC50 (MTT; 48 h): 31.5 µM
COc1ccc(NC(=O)c2c(Nc3ccccc3)sc(C#N)c2NC(=O)CNc2ccccc2Cl)cc1  viability (SRB; 1 nM; 48 h): 101%
CCOC(=O)c1ccc(N2C(N)=C(C#N)C3(C(=O)Nc4ccccc43)C(C#N)=C2O)cc1 (stereo not drawn)  viability (MTT; 100 µM; 24 h): 10.7%
